“And” between values parts separate entries of the source, which are not always exact repeats. Identical values can stand only once.
Biological target: Metabotropic glutamate receptor 4 (Rattus norvegicus) (UniProt P31423)
Test: rat mGlu4 modulators, glutamate EC50 fold shift, SAR follow-up, mGlu4 lead optimization, HEK/GIRK cells, thallium flux (AID 623889)
Conditions: at 30 µM, stronger effect = higher value; for glutamate max response: measured here: glutamate maximal response with compound
Method in brief: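 Material: rat mGlu4/GIRK/M4 HEK cell line; Reagent: glutamate concentration series delivered in thallium-containing buffer; Dosing: single test compound concentration, 30 µM final (from 2x solution); Schedule: compound pre-incubation about 2.5 min before glutamate addition; Signal: FluoZin-2 fluorescence thallium flux; Measure: glutamate curve fold shift, four-parameter fit.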

Chain of Metabotropic glutamate receptor 4 (Rattus norvegicus) (P31423 whole entry, looked up): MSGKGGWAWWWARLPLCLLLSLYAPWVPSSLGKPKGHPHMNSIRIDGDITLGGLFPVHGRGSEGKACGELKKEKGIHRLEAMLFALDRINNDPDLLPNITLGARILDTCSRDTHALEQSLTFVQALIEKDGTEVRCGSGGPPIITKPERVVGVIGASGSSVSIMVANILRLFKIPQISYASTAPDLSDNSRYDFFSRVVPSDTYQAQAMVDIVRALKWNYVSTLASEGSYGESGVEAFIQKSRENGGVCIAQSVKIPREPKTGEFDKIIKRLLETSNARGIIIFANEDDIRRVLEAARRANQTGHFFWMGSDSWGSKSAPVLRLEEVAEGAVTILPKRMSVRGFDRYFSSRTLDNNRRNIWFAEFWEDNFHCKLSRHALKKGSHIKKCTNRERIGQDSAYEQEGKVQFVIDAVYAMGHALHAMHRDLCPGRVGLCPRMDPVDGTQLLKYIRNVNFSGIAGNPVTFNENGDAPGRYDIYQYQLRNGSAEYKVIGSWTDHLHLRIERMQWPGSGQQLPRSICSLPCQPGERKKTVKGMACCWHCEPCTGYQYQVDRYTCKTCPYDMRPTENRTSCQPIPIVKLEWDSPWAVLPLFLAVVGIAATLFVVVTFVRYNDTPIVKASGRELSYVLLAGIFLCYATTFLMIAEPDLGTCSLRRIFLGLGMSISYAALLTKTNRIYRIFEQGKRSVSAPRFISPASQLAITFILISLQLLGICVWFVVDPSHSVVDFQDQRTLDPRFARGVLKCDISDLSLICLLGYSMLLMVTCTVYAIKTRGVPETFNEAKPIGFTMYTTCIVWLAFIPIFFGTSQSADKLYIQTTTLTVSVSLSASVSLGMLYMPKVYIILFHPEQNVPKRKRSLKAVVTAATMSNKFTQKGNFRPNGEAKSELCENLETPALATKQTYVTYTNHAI

SMILES	fold shift	glutamate max response
Fc1cccc(Nc2noc3cccnc23)c1	8.9	93.6%
FC(F)Oc1cccc(Nc2noc3cccnc23)c1	21.7 and 16.3	98.4% and 99.7%
COc1cc(Nc2noc3cccnc23)ccc1Cl	6.67	84.3%
CC(C)N(C(=O)c1ccccn1)c1cccc(Cl)c1	3.16	108%
Clc1cccc(Nc2noc3cccnc23)c1	31.1 and 22.7 and 17.8	90.3% and 98.5% and 99.1%
O=C(Nc1ccc2c(c1)C(=O)NC2=O)c1ccccn1	2.52	105%

Continued, values first:

fold shift	glutamate max response	SMILES
15.3	87.2%	Clc1ccc2nc(-c3ccccn3)[nH]c2c1
3.21	90.9%	COc1cc2nc(-c3ccccn3)[nH]c2cc1Cl
11.9	103%	O=C(Nc1ccc2cn[nH]c2c1)c1ccccn1
30.2	88.8%	O=C(Nc1cccc(Cl)c1)c1ccccn1
4.02	87.2%	Clc1cccc(Nc2ncnc3cccnc23)c1
